Reference: article PMC12391519 (Scientific Reports, 2025)

Assays:
[1] = cited from earlier work
[2] = Free serum TEIC trough concentration by ultrafiltration followed by HPLC; assay type: in vivo, human
How it was run: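 Trough serum (1 mL) was ultrafiltered through a 30 kDa cutoff filter. The filtrate got primidone internal standard, acetonitrile deproteinisation and 0.1 M HCl/chloroform cleanup, then C18 HPLC-UV at 215 nm; calibrators were in ultrafiltered human serum. Response was […] CRP decrease plus ≥0.3 °C fever reduction for two consecutive days within 96 h. Adverse events were renal or hepatic dysfunction. Groups were compared by Mann–Whitney U.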

[3] = Adverse events during TEIC therapy; assay type: in vivo, human; settings: ROC analysis, n = 41
How it was run: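 Renal dysfunction was a serum creatinine rise of ≥0.3 mg/dL within 48 h, or ≥1.5-times baseline within seven days, of TEIC administration. Hepatic dysfunction was AST or ALT outside the normal limit of ≤30 IU/L (CTCAE v5.0). ROC analysis used measured free trough TEIC (ultrafiltration, HPLC-UV). The cutoff was the point where sensitivity and specificity, plotted against free concentration, gave the best result.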

[4] = Total serum TEIC trough concentration by HPLC in patients on TEIC therapy; assay type: in vivo, human
How it was run: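 Trough serum was drawn before dosing (days 3–4 of loading, day 7 onward of maintenance), centrifuged 1,800 g for 15 min at 25 °C and stored at –30 °C. It got primidone internal standard, acetonitrile deproteinisation and 0.1 M HCl/chloroform cleanup. HPLC-UV ran at 215 nm on a C18 column at 35 °C with a 10 mM phosphate pH 3.0/acetonitrile gradient at 1.0 mL/min. Calibrators were in commercial human serum; groups were compared by Mann–Whitney U.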

[5] = tested on: albumin; settings: cited from earlier work
[6] = tested on: serum albumin; assay: Free TEIC percentage; assay type: in vitro ADME, human; settings: patient serum, HPLC-UV
How it was run: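 Free percentage is free/total trough TEIC, both measured by HPLC-UV at 215 nm; free drug was taken after 30 kDa ultrafiltration of serum. Samples were drawn before dosing on days 3–4 (loading: five doses, median 13 mg/kg every 12 h) or from day 7 (maintenance: median 7.8 mg/kg once daily). Relation to albumin was assessed by Spearman rank correlation.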

Teicoplanin
Cutoff of mean free serum TEIC concentration associated with renal dysfunction ([1]; Sugiyama et al.): 4.2 µg/mL | Effective total serum TEIC trough concentrations in clinical settings [1]: 15 to 40 µg/mL | Effective total serum TEIC trough concentrations, complicated infections [1]: 20 to 40 µg/mL | Effective total serum TEIC trough concentrations, uncomplicated infections [1]: 15 to 30 µg/mL | TEIC concentration causing renal dysfunction [1]: > 60 µg/mL | Free serum TEIC concentration, single patient with adverse events ([2]; another patient, total serum TEIC < 40 μg/mL, adverse events noted): 6.31 µg/mL | Trough free concentration, loading dose period, median ([2]; loading dose period, ultrafiltration 30 kDa, HPLC-UV, median): 1.50 µg/mL | Trough free concentration, maintenance dose period, median ([2]; maintenance dose period, ultrafiltration 30 kDa, HPLC-UV, median): 1.65 µg/mL | Free serum TEIC concentration, patients with adverse events, median ([2]; n = 7, median): 2.60 µg/mL | Free serum TEIC concentration, patients without effective response, median ([2]; n = 7, median): 1.26 µg/mL | Free serum TEIC concentration, patients with effective response, median ([2]; n = 17, median): 1.50 µg/mL | Free serum TEIC concentration, patients without adverse events, median ([2]; n = 34, median): 1.35 µg/mL | Free serum TEIC concentration, single patient with efficacy ([2]; one of the 17 patients who showed efficacy, total serum TEIC < 15 µg/mL): 1.67 µg/mL | Free serum TEIC concentration, single patient with high total concentration ([2]; one patient, total serum TEIC > 40 μg/mL): 1.78 µg/mL | Cutoff value of free serum TEIC concentration for occurrence of adverse events [3]: 2.07 µg/mL | Trough total concentration, loading dose period, median ([4]; loading dose period (days 3–4, median dose 13 mg/kg every 12 h), serum, HPLC-UV): 24.3 µg/mL | Trough total concentration, maintenance dose period, median ([4]; maintenance dose period (day 7 onward, median dose 7.8 mg/kg once daily), serum, HPLC-UV): 26.2 µg/mL | Total serum TEIC concentration, patients with adverse events, median ([4]; n = 7): 36.1 µg/mL | Total serum TEIC concentration, patients without effective response, median ([4]; n = 7): 21.1 µg/mL | Total serum TEIC concentration, patients with effective response, median ([4]; n = 17): 24.8 µg/mL | Total serum TEIC concentration, patients without adverse events, median ([4]; n = 34): 30.1 µg/mL | nKa (binding sites per albumin molecule × association constant) ([5]; analysis of Yano et al.): 1.78 (g/dL)^−1 | Protein-binding rate used by Byrne et al. [5]: 90–95% | Protein-binding rate ([5]; in humans, serum albumin): ≥ 90% | Free teicoplanin percentage, median ([6]; all samples, ultrafiltration 30 kDa, free/total): 6.3% | Free teicoplanin percentage, loading dose period, median ([6]; loading dose period, ultrafiltration): 6.2% | Free teicoplanin percentage, maintenance dose period, median ([6]; maintenance dose period, ultrafiltration): 6.3%
